Key:
MGC-803 = experiment: Antiproliferative activity against human MGC803 cells after 72 hrs by MTT assay; format: functional, cell-based; settings: MGC-803, 72 h
Outline: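 MGC-803 and MCF-7 cells grown in DMEM (MCF-7 with 1× NEAA); Bel-7402 and K562 grown in RPMI 1640; all media with 10% FBS. Cells seeded at 3500/well, pre-incubated 24 h, then exposed to compounds in fresh medium (DMSO ≤0.25%) for 72 h at 37 °C. MTT read-out at 570 nm. Quadruplicate wells, repeated three times; means ± SD (n = 3).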

[1] = Permeability from basolateral to apical side in human Caco2 cells at 100 uM after 5 mins by HPLC method; format: ADME, cell-based; settings: caco-2, 5 min
MCF7 [2] = experiment: Inhibition of colony formation in human MCF7 cells incubated for 24 hrs measured after 10 days by crystal violet staining based microscopic method; format: functional, cell-based
Outline: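 MCF-7 cells were plated at 3 × 10^2 per well and left overnight, then exposed to 0, 75, 150 or 300 nM (DMSO vehicle) for 24 h. Medium was removed and cells grew a further 10 days. Colonies were fixed in methanol for 15 min, stained with 0.1% crystal violet for 15 min and counted; a colony was >50 cells. At least three independent experiments, mean ± SD.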

MCF7 [3] = experiment: Cell cycle arrest in human MCF7 cells assessed as accumulation at G1 phase at 0.125 uM after 48 hrs by propidium iodide staining based flow cytometry (reference value: 49.77%); format: functional
Outline: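 MCF-7 cells, 5 × 10^4 per well, seeded overnight, then exposed to 0.125–1 μM compound, or DMSO, for 48 h. Ethanol-fixed (70%, −20 °C, 12 h) and stained with PI/RNase at 37 °C for 30 min. Phase distribution determined by flow cytometry.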

Bel-7402 = experiment: Cell cycle arrest in human Bel7402 cells assessed as accumulation at S phase at 0.5 uM after 48 hrs by propidium iodide staining based flow cytometry (reference value: 8.78%); format: functional
[4] = target: T1, M-phase inducer phosphatase 3 (Homo sapiens) (UniProt P30307); experiment: Induction of cdc25c phosphorylation in human MCF7 cells after 48 hrs by Western blot method; format: cell-based
T1 sequence (whole entry): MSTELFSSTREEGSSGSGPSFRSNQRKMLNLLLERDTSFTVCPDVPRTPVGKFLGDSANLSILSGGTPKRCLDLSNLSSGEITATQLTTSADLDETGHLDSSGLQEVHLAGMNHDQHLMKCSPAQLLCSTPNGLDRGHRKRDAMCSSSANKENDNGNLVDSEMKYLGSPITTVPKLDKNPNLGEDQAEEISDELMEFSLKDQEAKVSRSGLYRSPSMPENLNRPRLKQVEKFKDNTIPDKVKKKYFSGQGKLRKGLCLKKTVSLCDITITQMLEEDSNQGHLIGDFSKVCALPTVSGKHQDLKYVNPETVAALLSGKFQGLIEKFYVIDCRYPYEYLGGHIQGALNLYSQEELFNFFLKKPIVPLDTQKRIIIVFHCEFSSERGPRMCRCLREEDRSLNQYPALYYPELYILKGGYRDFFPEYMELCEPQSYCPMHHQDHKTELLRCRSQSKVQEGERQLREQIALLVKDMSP
Outline: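 MCF-7 cells were treated at 0, 0.125, 0.25, 0.5 or 1 μM for 48 h, washed in ice-cold PBS and lysed on ice for 20 min. Lysates were spun at 13,000 g, 4 °C. 20 μg protein was run on SDS-PAGE and blotted to PVDF, probed overnight at 4 °C with primary antibodies, then with fluorescent secondary antibodies. Band density was expressed relative to β-actin; three independent experiments.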

MCF7 [5] = experiment: Induction of apoptosis in human MCF7 cells assessed as live cells at 0.125 uM after 24 hrs by Annexin-V FITC/propidium iodide staining based flow cytometry (reference value: 97%); format: functional
MCF7 [6] = experiment: Induction of apoptosis in human MCF7 cells assessed as early apoptotic cells at 0.125 uM after 24 hrs by Annexin-V FITC/propidium iodide staining based flow cytometry (reference value: 2.65%); format: functional
MCF7 [7] = experiment: Induction of apoptosis in human MCF7 cells assessed as late apoptotic cells at 0.125 uM after 24 hrs by Annexin-V FITC/propidium iodide staining based flow cytometry (reference value: 0.255%); format: functional
MCF7 [8] = experiment: Induction of apoptosis in human MCF7 cells assessed as necrotic cells at 0.25 uM after 24 hrs by Annexin-V FITC/propidium iodide staining based flow cytometry (reference value: 0.102%); format: functional
MCF7 [9] = experiment: Induction of apoptosis in human MCF7 cells assessed as live cells at 0.5 uM after 24 hrs by Annexin-V FITC/propidium iodide staining based flow cytometry (reference value: 97%); format: functional
MCF7 [10] = experiment: Induction of apoptosis in human MCF7 cells assessed as necrotic cells at 1 uM after 24 hrs by Annexin-V FITC/propidium iodide staining based flow cytometry (reference value: 0.102%); format: functional
MCF7 [11] = experiment: Induction of apoptosis in human MCF7 cells assessed as decrease in pro-caspase-3 to caspase-3 protein expression ratio after 48 hrs by Western blot method; format: functional, cell-based
Outline: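 MCF-7 cells exposed to 0–1 μM compound for 48 h, then lysed on ice. Lysate (20 μg protein) run on 8–12% SDS-PAGE and transferred to PVDF. Probed overnight at 4 °C with primary antibodies, then fluorescent secondaries. Band densities normalized to β-actin. Mean ± SD of three independent experiments.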

MCF7 [12] = experiment: Antitumor activity against human MCF7 cells xenografted in Balb/c nude mouse assessed as tumor growth inhibition at 20 mg/kg/day, iv for 4 weeks relative to control; format: functional; settings: 672 h, read-out: TGI
Outline: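 Six-week-old male BALB/c nude mice received 1 × 10^6 MCF-7 cells subcutaneously in the right flank. After 7 d of tumor growth, mice were randomized into groups of six. Dosing was 20 mg/kg iv once daily for 28 days in 10% DMF/2% poloxamer/88% saline. Tumor volume (L × W²/2) and body weight were recorded every 2 days. Inhibition = (1 − mean treated/control tumor weight) × 100%.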

Mus musculus [13] = experiment: Cardiotoxicity in Balb/c nude mouse xenografted with human MCF7 cells assessed as morphological changes in heart at 20 mg/kg/day, iv for 4 weeks by hematoxylin and eosin staining based microscopic method; format: toxicity, organism-based; settings: in vivo, 672 h
Outline: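 Male BALB/c nude mice (6 weeks old) carrying subcutaneous MCF-7 xenografts (1 × 10^6 cells). Dosed iv 20 mg/kg daily for 28 days in 10% DMF/2% poloxamer/88% saline; six mice per group. Organs then fixed in 4% paraformaldehyde, paraffin-embedded, cut at 5 μm, stained with Harris hematoxylin and eosin-phloxine, and examined by light microscopy.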

Mus musculus [14] = experiment: Toxicity in Balb/c nude mouse xenografted with human MCF7 cells assessed as morphological changes in lungs at 20 mg/kg/day, iv for 4 weeks by hematoxylin and eosin staining based microscopic method; format: organism-based; settings: in vivo, 672 h
Outline: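 Male BALB/c nude mice aged six weeks received 1 × 10^6 MCF-7 cells subcutaneously in the right flank. After 7 d they were randomized and dosed 20 mg/kg iv once daily in 10% DMF/2% poloxamer/88% saline; saline control. Heart, liver, spleen, lung and kidney were fixed in 4% paraformaldehyde, paraffin-embedded, sectioned at 5 μm, H&E stained and examined microscopically.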

[15] = Selectivity ratio of IC50 for human KB/CP4 cells to IC50 for human KB-3-1 cells

Compound: C=C1C(=O)[C@]23[C@H](OC(=O)/C=C/c4ccccc4)[C@H]1CC[C@H]2[C@]12C=CCC(C)(C)[C@H]1[C@H](O)[C@]3(O)OC2
- IC50 (MGC-803): 1030 nM
- permeability [1]: Permeable
- inhibition (MCF7 [2]): Dose-dependent effect
- Activity (MCF7 [3]): 49.27%
- Activity (Bel-7402): 7.61%
- Activity [4]: Dose-dependent effect
- Activity (MCF7 [5]): 84.9%
- Activity (MCF7 [6]): 4.64%
- Activity (MCF7 [7]): 9.32%
- Activity (MCF7 [8]): 2.39%
- Activity (MCF7 [9]): 54.3%
- Activity (MCF7 [10]): 1.14%
- Activity (MCF7 [11]): Dose-dependent effect
- inhibition in vivo at 20 mg/kg/day (MCF7 [12]): 69.8%
- Activity (Mus musculus [13]): Non-Toxic
- Activity (Mus musculus [14]): Non-Toxic
- Ratio IC50 [15]: <1
